# Results published in ChEMBL document CHEMBL1165943, “Design and synthesis of new anticancer pyrimidines with multiple-kinase inhibitory effect” (Bioorg Med Chem, 2010).
# Legend:
# [1] = Cytotoxicity against human Hs 578T cells assessed as cell growth at 0.01 uM after 48 hrs by sulforhodamine B assay; format: functional; settings: read-out: Activity
# MOLT-4 [2] = test: Cytotoxicity against human MOLT4 cells assessed as cell growth at 10 uM after 48 hrs by sulforhodamine B assay; format: functional; settings: MOLT-4, 48 h, read-out: Activity
# SNB-75 = test: Cytotoxicity against human SNB75 cells assessed as cell growth at 1 uM after 48 hrs by sulforhodamine B assay; format: functional; settings: SNB-75, 48 h, read-out: Activity
# A549 = test: Cytotoxicity against human A549 cells assessed as cell growth at 100 nM after 48 hrs by sulforhodamine B assay; format: functional; settings: A549, 48 h, read-out: Activity
# In short: (§1)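 Cells grown in RPMI 1640 with 5% FBS and 2 mM L-glutamine, seeded at 5,000–40,000 cells/well by doubling time. Time-zero plates TCA-fixed after 24 h. Five concentrations (10-fold or half-log dilutions from DMSO stock) added; 48 h at 37 °C, 5% CO2. Cold TCA fixation (final 10%, 60 min, 4 °C), 0.4% SRB stain, dye solubilized in 10 mM trizma base, A515.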
# HT-29 [3] = test: Cytotoxicity against human HT-29 cells assessed as cell growth at 100 nM after 48 hrs by sulforhodamine B assay; format: functional; settings: HT-29, 48 h, read-out: Activity
# Malme-3M = test: Cytotoxicity against human MALME-3M cells assessed as cell growth at 0.001 uM after 48 hrs by sulforhodamine B assay; format: functional; settings: read-out: Activity
# DU-145 [4] = test: Cytotoxicity against human DU145 cells assessed as cell growth at 10 uM after 48 hrs by sulforhodamine B assay; format: functional; settings: DU-145, 48 h, read-out: Activity
# HT-29 [5] = test: Growth inhibition of human HT-29 cells after 48 hrs by sulforhodamine B assay; format: functional, cell-based; settings: HT-29, 48 h
# In short: (§2)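 Cells grown in RPMI 1640 with 5% FBS and 2 mM L-glutamine, seeded at 5,000–40,000 cells/well according to doubling time. After 24 h, time-zero plates are TCA-fixed. Five concentrations (10-fold or ½log dilutions, DMSO stocks) are applied for 48 h at 37 °C, 5% CO₂. Cells are TCA-fixed, SRB-stained and read at 515 nm. IC₅₀ is taken from [(Ti−Tz)/(C−Tz)]×100 = 50.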
# SK-MEL-5 = test: Growth inhibition of human SK-MEL-5 cells after 48 hrs by sulforhodamine B assay; format: functional, cell-based; in short: as §2
# SNB-19 = test: Growth inhibition of human SNB19 cells after 48 hrs by sulforhodamine B assay; format: functional, cell-based; settings: SNB-19, 48 h; in short: as §2
# DU-145 [6] = test: Cytotoxicity against human DU145 cells assessed as cell growth at 0.01 uM after 48 hrs by sulforhodamine B assay; format: functional; settings: DU-145, 48 h, read-out: Activity
# MDA-MB-468 = test: Cytotoxicity against human MDA-MB-468 cells assessed as cell growth at 1 uM after 48 hrs by sulforhodamine B assay; format: functional; settings: MDA-MB-468, 48 h, read-out: Activity
# HOP-62 [7] = test: Cytotoxicity against human HOP62 cells assessed as cell growth at 10 uM after 48 hrs by sulforhodamine B assay; format: functional; settings: HOP-62, 48 h, read-out: Activity
# UACC-62 = test: Cytotoxicity against human UACC62 cells assessed as cell growth at 0.01 uM after 48 hrs by sulforhodamine B assay; format: functional; settings: UACC-62, 48 h, read-out: Activity
# SF-268 [8] = test: Cytotoxicity against human SF268 cells assessed as cell growth at 1 uM after 48 hrs by sulforhodamine B assay; format: functional; settings: SF-268, 48 h, read-out: Activity
# NCI-H23 = test: Growth inhibition of human NCI-H23 cells after 48 hrs by sulforhodamine B assay; format: functional, cell-based; settings: NCI-H23, 48 h; in short: as §2
# SF-295 = test: Cytotoxicity against human SF295 cells assessed as cell growth at 10 uM after 48 hrs by sulforhodamine B assay; format: functional; settings: SF-295, 48 h, read-out: Activity
# HCT-15 = test: Cytotoxicity against human HCT15 cells assessed as cell growth at 1 uM after 48 hrs by sulforhodamine B assay; format: functional; settings: HCT-15, 48 h, read-out: Activity
# SN12C = test: Cytotoxicity against human SN12C cells assessed as cell growth at 0.001 uM after 48 hrs by sulforhodamine B assay; format: functional; settings: read-out: Activity
# U-251 = test: Cytotoxicity against human U251 cells assessed as cell growth at 10 uM after 48 hrs by sulforhodamine B assay; format: functional; settings: U-251, 48 h, read-out: Activity
# HOP-62 [9] = test: Cytotoxicity against human HOP62 cells assessed as cell growth at 0.01 uM after 48 hrs by sulforhodamine B assay; format: functional; settings: HOP-62, 48 h, read-out: Activity
# MDA-MB-231 = test: Cytotoxicity against human MDA-MB-231 cells assessed as cell growth at 0.001 uM after 48 hrs by sulforhodamine B assay; format: functional; settings: MDA-MB-231, 48 h, read-out: Activity
# TK-10 = test: Cytotoxicity against human TK10 cells assessed as cell growth at 0.01 uM after 48 hrs by sulforhodamine B assay; format: functional; settings: TK-10, 48 h, read-out: Activity
# OVCAR-4 = test: Growth inhibition of human OVCAR4 cells after 48 hrs by sulforhodamine B assay; format: functional, cell-based; in short: as §2
# OVCAR-3 = test: Cytotoxicity against human OVCAR-3 cells assessed as cell growth at 0.001 uM after 48 hrs by sulforhodamine B assay; format: functional; settings: OVCAR-3, 48 h, read-out: Activity
# HT-29 [10] = test: Cytotoxicity against human HT-29 cells assessed as cell growth at 0.01 uM after 48 hrs by sulforhodamine B assay; format: functional; settings: HT-29, 48 h, read-out: Activity
# BT-549 [11] = test: Cytotoxicity against human BT549 cells assessed as cell growth at 0.01 uM after 48 hrs by sulforhodamine B assay; format: functional; settings: BT-549, 48 h, read-out: Activity; in short: as §1
# BT-549 [12] = test: Cytotoxicity against human BT549 cells assessed as cell growth at 10 uM after 48 hrs by sulforhodamine B assay; format: functional; settings: BT-549, 48 h, read-out: Activity; in short: as §1
# COLO 205 = test: Cytotoxicity against human COLO205 cells assessed as cell growth at 0.01 uM after 48 hrs by sulforhodamine B assay; format: functional; settings: COLO 205, 48 h, read-out: Activity; in short: as §1
# MOLT-4 [13] = test: Cytotoxicity against human MOLT4 cells assessed as cell growth at 0.01 uM after 48 hrs by sulforhodamine B assay; format: functional; settings: MOLT-4, 48 h, read-out: Activity
# SF-268 [14] = test: Cytotoxicity against human SF268 cells assessed as cell growth at 0.001 uM after 48 hrs by sulforhodamine B assay; format: functional; settings: SF-268, 48 h, read-out: Activity
# CAKI-1 = test: Cytotoxicity against human Caki1 cells assessed as cell growth at 100 nM after 48 hrs by sulforhodamine B assay; format: functional; settings: CAKI-1, 48 h, read-out: Activity
# [15] = read-out: LC50 (the source's name)
smiles,measurement,setting,value
CC(=O)c1ccccc1-c1ccc(-c2ccnc(NC(=O)Nc3cc(N4CCOCC4)cc(C(F)(F)F)c3)n2)cn1,growth at 0.01 µM,[1],101%
same,growth at 10 µM,MOLT-4 [2],101%
same,growth at 1 µM,SNB-75,36%
same,growth at 0.1 µM,A549,92%
same,growth at 0.1 µM,HT-29 [3],98%
same,growth at 0.001 µM,Malme-3M,94%
same,growth at 10 µM,DU-145 [4],59%
same,GI50,HT-29 [5],> 100 µM
same,IC50,HT-29 [5],> 100 µM
same,TGI,HT-29 [5],> 100 µM
same,CC50,HT-29 [5]; [15],> 100 µM
same,TGI,"SK-MEL-5; Homo sapiens, SK-MEL-5, 48 h",> 100 µM
same,CC50,"SK-MEL-5; Homo sapiens, SK-MEL-5, 48 h, read-out: LC50 (the source's name)",> 100 µM
same,IC50,SK-MEL-5; sk-mel-5,Not Active
same,GI50,SNB-19,9.04 µM
same,IC50,SNB-19,38.7 µM
same,TGI,SNB-19,> 100 µM
same,CC50,SNB-19; [15],> 100 µM
same,growth at 0.01 µM,DU-145 [6],97%
same,growth at 1 µM,MDA-MB-468,109%
same,growth at 10 µM,HOP-62 [7],19%
same,growth at 0.01 µM,UACC-62,94%
same,growth at 1 µM,SF-268 [8],60%
same,GI50,NCI-H23,2.95 µM
same,IC50,NCI-H23,> 100 µM
same,TGI,NCI-H23,> 100 µM
same,CC50,NCI-H23; [15],> 100 µM
same,growth at 10 µM,SF-295,48%
same,growth at 1 µM,HCT-15,88%
same,growth at 0.001 µM,SN12C,93%
same,growth at 10 µM,U-251,39%
same,growth at 0.01 µM,HOP-62 [9],100%
same,growth at 0.001 µM,MDA-MB-231,101%
same,growth at 0.01 µM,TK-10,117%
same,TGI,"OVCAR-4; Homo sapiens, OVCAR-4, 48 h",> 100 µM
same,CC50,"OVCAR-4; Homo sapiens, OVCAR-4, 48 h, read-out: LC50 (the source's name)",> 100 µM
same,IC50,OVCAR-4; ovcar-4,Not Active
same,growth at 0.001 µM,OVCAR-3,107%
same,growth at 0.01 µM,HT-29 [10],105%
same,growth at 0.01 µM,BT-549 [11],91%
same,growth at 10 µM,BT-549 [12],46%
same,growth at 0.01 µM,COLO 205,114%
same,growth at 0.01 µM,MOLT-4 [13],76%
same,growth at 0.001 µM,SF-268 [14],103%
same,growth at 0.1 µM,CAKI-1,84%
